# Measured values reported in ChEMBL document CHEMBL4028907, “Semisynthesis and Biological Evaluation of Xanthone Amphiphilics as Selective, Highly Potent Antifungal Agents to Combat Fungal Resistance” (J Med Chem, 2017).
# The source made the active and inactive calls. No cut-off for these calls is given here.
# Columns and labels:
# Candida albicans [1] = assay: Antifungal activity against Candida albicans ATCC 10231 after 24 hrs by two fold serial dilution method; assay type: functional; details: ATCC 10231, 24 h
# How it was run: (§1)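 Candida grown on Sabouraud dextrose agar at 35 °C for 24 h, adjusted to ~5×10^3 CFU/mL. Two-fold dilutions from 100 to 0.78 μg/mL in Sabouraud dextrose broth, incubated at 35 °C for 24 h. MIC is the lowest concentration inhibiting growth by eye and by OD600. CLSI-based with minor modifications.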
# Candida albicans [2] = assay: Antifungal activity against drug resistant Candida albicans DF2672R after 24 hrs by two fold serial dilution method; assay type: functional; how it was run: as §1
# [3] = Selectivity index, ratio of HC50 for New Zealand white rabbit RBC to MIC for Candida albicans ATCC 10231
# Candida albicans [4] = assay: Antifungal activity against Candida albicans DF1976R after 24 hrs by two fold serial dilution method; assay type: functional; how it was run: as §1
# Candida albicans [5] = assay: Antifungal activity against Candida albicans ATCC90028 after 24 hrs by two fold serial dilution method; assay type: functional; details: ATCC90028, 24 h; how it was run: as §1
# Candida albicans [6] = assay: Antifungal activity against Candida albicans ATCC24433 after 24 hrs by two fold serial dilution method; assay type: functional; details: ATCC24433, 24 h; how it was run: as §1
# Candida albicans [7] = assay: Antifungal activity against Candida albicans ATCC11651 after 24 hrs by two fold serial dilution method; assay type: functional; details: ATCC11651, 24 h; how it was run: as §1
# Fusarium solani [8] = assay: Antifungal activity against Fusarium solani 52628 after 48 hrs by two fold serial dilution method; assay type: functional; details: Fusarium solani, 52628, 48 h
# How it was run: (§2)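 Moulds grown on potato dextrose agar, 30 °C, 4 days; inoculum adjusted to about 5×10^3 CFU/mL. Two-fold serial dilutions in RPMI-1640 broth, 100 to 0.78 μg/mL final, mixed with equal volume of cell suspension; incubated 30 °C, 48 h. MIC = lowest concentration inhibiting growth, judged visually and by OD530.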
# Fusarium solani [9] = assay: Antifungal activity against Fusarium solani 62877 after 48 hrs by two fold serial dilution method; assay type: functional; details: Fusarium solani, 62877, 48 h; how it was run: as §2
# Fusarium solani [10] = assay: Antifungal activity against Fusarium solani MYA3636 after 48 hrs by two fold serial dilution method; assay type: functional; details: MYA3636, 48 h; how it was run: as §2
# Fusarium solani [11] = assay: Antifungal activity against Fusarium solani 46492 after 48 hrs by two fold serial dilution method; assay type: functional; details: Fusarium solani, 46492, 48 h; how it was run: as §2
# Aspergillus brasiliensis = assay: Antifungal activity against Aspergillus brasiliensis TCC16404 after 48 hrs by two fold serial dilution method; assay type: functional; details: TCC16404, 48 h; how it was run: as §2
# Aspergillus flavus [12] = assay: Antifungal activity against Aspergillus flavus TCC 204304 after 48 hrs by two fold serial dilution method; assay type: functional; details: TCC 204304, 48 h; how it was run: as §2
# Aspergillus flavus [13] = assay: Antifungal activity against Aspergillus flavus TCC MYA3631 after 48 hrs by two fold serial dilution method; assay type: functional; details: TCC MYA3631, 48 h; how it was run: as §2
# Aspergillus fumigatus [14] = assay: Antifungal activity against Aspergillus fumigatus TCC MYA3626 after 48 hrs by two fold serial dilution method; assay type: functional; details: TCC MYA3626, 48 h; how it was run: as §2
# Aspergillus fumigatus [15] = assay: Antifungal activity against Aspergillus fumigatus TCC 90906 after 48 hrs by two fold serial dilution method; assay type: functional; details: TCC 90906, 48 h; how it was run: as §2
# Candida albicans [16] = assay: Fungicidal activity against drug resistant Candida albicans DF2672R at 8 times MIC after 24 hrs by time kill assay relative to control; assay type: functional
# How it was run: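 Cells at 10^5–10^6 CFU/mL exposed to 1×, 2×, 4× or 8× MIC at 35 °C. Samples taken at 0.5, 1, 2, 4, 8 and 24 h, serially diluted in PBS and plated on SDA. CFU counted after 24 h at 35 °C; biological replicates.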
# Fusarium oxysporum [17] = assay: Antifungal activity against Fusarium oxysporum MYA3461 after 48 hrs by two fold serial dilution method; assay type: functional; details: MYA3461, 48 h; how it was run: as §2
# Fusarium oxysporum [18] = assay: Antifungal activity against Fusarium oxysporum 64530 after 48 hrs by two fold serial dilution method; assay type: functional; details: Fusarium oxysporum, 64530, 48 h; how it was run: as §2
# Candida albicans [19] = assay: Antifungal activity against drug resistant Candida albicans DF2672R infected C57BL6 mouse cornea at 5% administered topically for every 20 mins during the first hour and every 1 hr during the next 6 hrs by serial dilution method; assay type: functional
# How it was run: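 C57BL6 mice aged 7–8 weeks (19–23 g), immunosuppressed with cyclophosphamide 100 mg/kg ip at 4 days and 1 day before infection and on day 1 after. Left cornea scratched under xylazine/ketamine, then 20 μL of ~5×10^7 CFU/mL yeast in PBS applied. Treatment started 1 day later; PBS served as control; four mice per group. Corneal fungal load counted by serial dilution plating on SDA.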
SMILES,MIC (Candida albicans [1]) [µg/mL],MIC (Candida albicans [2]) [µg/mL],Selectivity Index [3],MIC (Candida albicans [4]) [µg/mL],MIC (Candida albicans [5]) [µg/mL],MIC (Candida albicans [6]) [µg/mL],MIC (Candida albicans [7]) [µg/mL],MIC (Fusarium solani [8]) [µg/mL],MIC (Fusarium solani [9]) [µg/mL],MIC (Fusarium solani [10]) [µg/mL],MIC (Fusarium solani [11]) [µg/mL],MIC (Aspergillus brasiliensis) [µg/mL],MIC (Aspergillus flavus [12]) [µg/mL],MIC (Aspergillus flavus [13]) [µg/mL],MIC (Aspergillus fumigatus [14]) [µg/mL],MIC (Aspergillus fumigatus [15]) [µg/mL],Activity (Candida albicans [16]) [%],MIC (Fusarium oxysporum [17]) [µg/mL],MIC (Fusarium oxysporum [18]) [µg/mL],Activity (Candida albicans [19])
C[C@@H]1C/C=C/C=C/C=C/C=C/[C@H](O[C@@H]2O[C@H](C)[C@@H](O)[C@H](N)[C@@H]2O)C[C@@H]2O[C@](O)(C[C@@H](O)C[C@H]3O[C@@H]3/C=C/C(=O)O1)C[C@H](O)[C@H]2C(=O)O [NATAMYCIN],6.25,6.25,18.1,6.25,6.25,6.25,6.25,6.25,25,6.25,6.25,6.25,> 50,> 50,6.25,6.25,99.9,3.13,6.25,Active
CC[C@H](C)C[C@H](C)CCCCCCCCC(=O)N[C@H]1C[C@@H](O)[C@@H](NCCN)NC(=O)[C@@H]2[C@@H](O)CCN2C(=O)[C@H]([C@H](O)CCN)NC(=O)[C@H]([C@H](O)[C@@H](O)c2ccc(O)cc2)NC(=O)[C@@H]2C[C@@H](O)CN2C(=O)[C@H]([C@@H](C)O)NC1=O [CASPOFUNGIN],0.1,0.2,,0.2,0.1,0.2,0.2,> 50,> 50,> 50,> 50,> 50,> 50,> 50,> 50,> 50,,> 50,> 50,
